Compound activity (PubChem)
Compounds with a hit are over-represented: about 4.2% of the library has one in this group of screens.
GalR3 antagonist: antagonists of human GalR3; HEK293 GalR3-CNG cAMP membrane potential fluorescence; galR3 body fused to GalR1 C-terminus; actives 0.44% (n = 360,000); inhibition, % at 3 µM; AID 651719; O60755;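 active = inhibition above the screen-wide average plus 3 SD, cut at about 13% in these data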;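 also: forskolin and galanin both at EC90 stimulate the cells; cAMP rise reported by CNG channel membrane potential dye signal; 0% = forskolin plus galanin with DMSO and 100% = forskolin alone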
TAAR1 agonist: agonists of human TAAR1. Q96RJ0. CHO RD-HGA16 TAAR1, Fluo-8 calcium fluorescence; vehicle wells 0%, saturating PEA agonist 100%. activation, % at 3 µM. actives 0.99% (n = 360,000). AID 624467;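 active = activation above the mean activation of all test compounds in the run plus 3 SD, cut at about 38% in these data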
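System: CHO RD-HGA16 cells carrying human TAAR1 plus Gα16; Incubation: 17-24 h seeding, 75 min 37 °C dye, 30 min RT; Measured by: Fluo-8 fluorescence, 5 s baseline then 140 s kinetic read; Control set: DMSO and PEA EC100; Replication: single well for each compound.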
OX1R antag-1: human HCRTR1 antagonism. CHO/OX1R cells, Fluo-8 calcium fluorescence, orexin A. actives 0.43% (n = 330,000). inhibition, % at 5 µM. O43613;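 active = inhibition above its plate's threshold, mean inhibition of all tested compounds on the plate plus 3 SD, cut at about 37% in these data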;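 also: 0% = orexin A challenge wells and 100% = SB-334867-A antagonist wells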
Target sequence (O43613 whole entry, looked up): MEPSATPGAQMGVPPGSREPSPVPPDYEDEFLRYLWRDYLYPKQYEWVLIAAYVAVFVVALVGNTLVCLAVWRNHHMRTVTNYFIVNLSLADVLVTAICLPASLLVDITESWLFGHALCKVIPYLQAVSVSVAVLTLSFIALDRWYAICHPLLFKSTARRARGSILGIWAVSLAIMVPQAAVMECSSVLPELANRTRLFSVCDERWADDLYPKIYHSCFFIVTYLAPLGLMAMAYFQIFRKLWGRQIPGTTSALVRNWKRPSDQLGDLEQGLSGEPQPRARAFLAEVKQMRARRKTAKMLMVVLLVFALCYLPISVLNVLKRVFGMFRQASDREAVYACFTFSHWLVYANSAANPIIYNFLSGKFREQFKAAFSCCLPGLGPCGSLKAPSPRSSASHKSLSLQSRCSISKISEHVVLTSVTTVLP
TAAR1 antagonist: antagonists of human TAAR1; Q96RJ0; CHO RD-HGA16 TAAR1, Fluo-8 calcium fluorescence, antagonist; inhibition, % at 3 µM; actives 1.5% (n = 360,000); AID 624466;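 active = inhibition above a per-plate cutoff, the mean inhibition of test compounds on that plate plus 3 SD, cut at about 49% in these data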;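 also: 0% = DMSO plus EC80 beta-PEA response and 100% = DMSO alone without agonist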
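System: RD-HGA16 CHO cells with stable hTAAR1 and Gα16 | Probe or stimulus: EC80 β-phenethylamine stimulus | Dosing: 3 µM, single point | Times: Dye loading 75 min at 37 °C, then 30 min room temperature | Measured by: Fluo-8 calcium-sensitive fluorescence | Read-out basis: % inhibition of agonist calcium response | Replicates: n of 1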
OX1R antag-2: OX1R (human) antagonism; O43613; OX1R-expressing cells, FRET antagonist read-out; inhibition, % at 6.6 µM; actives 1.8% (n = 330,000); AID 485270; in the data active = inhibition mostly above about 38%, no sharp cut-off; inactive = mostly below about 40%;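 also: 0% = agonist challenge alone and 100% = reference antagonist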
CHO parental Ca: counter-screen: ATP calcium response change in parental CHO cells. parental CHO-K1, ATP-induced calcium, Fluo-8 fluorescence. inhibition, % at 5.6 µM. actives 0.63% (n = 330,000). AID 463079;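 active = inhibition above that plate's mean sample inhibition plus 3 SD, cut at about 26% in these data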;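 also: 0% = ATP-challenged DMSO wells and 100% = DMSO wells without ATP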
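Test system: parental CHO cells; detection: calcium-sensitive Fluo-8 fluorescence; evaluation: percent inhibition of calcium signal; also added: ATP as calcium-mobilizing challenge; repeats: one well per compound; control set: ATP-challenged DMSO wells low, unchallenged DMSO wells high; compound: single nominal dose of 5.6 µM per compound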
GalR3 conf: GalR3 (human) antagonism, confirmation; shares compounds with GalR3 antagonist; HEK293 GalR3 CNG cAMP biosensor, membrane potential fluorescence; galR3 fused to GalR1 carboxy tail; challenged with forskolin and galanin at EC90; inhibition, % at 3 µM; actives 59% (n = 1,600); AID 652245;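 active = inhibition above the primary screen's cutoff, the mean inhibition of all screened compounds plus 3 SD, cut at about 13% in these data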;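 also: 0% = forskolin plus galanin and 100% = forskolin alone with DMSO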
HEK-CNG parental: acts as nonspecific agonist in parental HEK-CNG cells; actives 10% (n = 1,600); activation, % at 3 µM; shares compounds with GalR3 antagonist; HEK293-CNG parental cells, cAMP membrane potential fluorescence; normalised: DMSO wells 0%, forskolin wells 100%; in the data active = activation above about 1.3%
The depositor's hits bear a star.

COc1ccc2nc(NC3=NC(C(=O)Nc4ccc(C)cc4)CC(=O)N3)nc(C)c2c1 (stereo not drawn) was read as OX1R antag-1 -6, OX1R antag-2 -5 and CHO parental Ca -8.
`CCCOc1ccc(CSc2nc3ccccc3[nH]2)cc1` gave GalR3 antagonist 86*, TAAR1 agonist 8, OX1R antag-1 18, TAAR1 antagonist 25, OX1R antag-2 27, CHO parental Ca 48*, GalR3 conf 108* and HEK-CNG parental -1.
`COc1ccc(CNCc2cc(Cl)ccc2O)cc1` gave GalR3 antagonist -3, TAAR1 agonist 34, OX1R antag-1 -5, TAAR1 antagonist 13, OX1R antag-2 33 and CHO parental Ca -10.
`COc1ccc(CN2CCC(CO)(Cc3cccc(C(F)(F)F)c3)CC2)cc1Cn1cccn1` gave GalR3 antagonist 16*, TAAR1 agonist 5, OX1R antag-1 -26, TAAR1 antagonist 2, OX1R antag-2 12, CHO parental Ca -25, GalR3 conf 4 and HEK-CNG parental 3.9*.
`C[C@@H]1CC=C[C@H]2[C@H]1C(=O)N(Cc1ccccc1)[C@H]2c1ccc2ccccc2c1` gave TAAR1 agonist -2, OX1R antag-1 -11, TAAR1 antagonist -7, OX1R antag-2 51, CHO parental Ca -28, GalR3 conf -5 and HEK-CNG parental 1.
CN(C(=O)c1cccc(NC(=O)Cc2ccc(NC(=O)C3CCCN(C(=O)C4CCCCC4)C3)cc2)c1)C1CCCC1 (stereo not drawn) was read as GalR3 antagonist -8, TAAR1 agonist -2 and TAAR1 antagonist 7.
Nc1nnnn1/N=C\c1ccc(Cl)c([N+](=O)[O-])c1 was read as GalR3 antagonist 18*, TAAR1 agonist 0, OX1R antag-1 7, TAAR1 antagonist -1, OX1R antag-2 65*, CHO parental Ca 9, GalR3 conf 14* and HEK-CNG parental 0.
`CCOC(=O)C1=C(C)NC2=C(C(=O)c3ccccc32)C1c1ccc(O)cc1` (stereo not drawn) gave GalR3 antagonist 20*, TAAR1 agonist 1, OX1R antag-1 -31, TAAR1 antagonist -4, OX1R antag-2 27, CHO parental Ca -22, GalR3 conf 8 and HEK-CNG parental 0.
C=CCN(CC=C)Cc1nc(N)nc(Nc2ccccc2C)n1 was read as GalR3 antagonist -8, TAAR1 agonist 5, OX1R antag-1 -13, TAAR1 antagonist 1, OX1R antag-2 8 and CHO parental Ca -7.
O=C(COC(=O)c1ccc2ccccc2n1)Nc1ncc(C(F)(F)F)cc1Cl was read as GalR3 antagonist -1, TAAR1 agonist -1, OX1R antag-1 -6, TAAR1 antagonist 9, OX1R antag-2 2 and CHO parental Ca -3.
Screening O=C(Nc1ccc(Cl)cc1F)c1ccc(COc2c(F)c(F)c(F)c(F)c2F)o1 returned GalR3 antagonist 2, TAAR1 agonist -2, OX1R antag-1 -28, TAAR1 antagonist 21, OX1R antag-2 23 and CHO parental Ca -20.
O=C1O[C@@H](c2ccccc2)C[C@@H](O)[C@H](O)CCc2ccccc21 was read as GalR3 antagonist -7, TAAR1 agonist 3 and TAAR1 antagonist -15.
`Cn1c(=O)c2ncn(CC(=O)N/N=C/C=C/c3ccccc3)c2n(C)c1=O` gave GalR3 antagonist -4, TAAR1 agonist 1, OX1R antag-1 -10, TAAR1 antagonist -3, OX1R antag-2 45 and CHO parental Ca -6.
`COc1ccc(Br)cc1/C=C/C(=O)NC(=S)Nc1ccc(CN2CCOCC2)cc1` gave GalR3 antagonist 0, TAAR1 agonist -1, OX1R antag-1 -40, TAAR1 antagonist 3, OX1R antag-2 2 and CHO parental Ca -24.
Screening COc1ccccc1N1C(=O)S/C(=C\c2cc(C)n(C)c2C)C1=O returned GalR3 antagonist 19*, TAAR1 agonist -2, OX1R antag-1 -9, TAAR1 antagonist -2, OX1R antag-2 10, CHO parental Ca -3, GalR3 conf 1 and HEK-CNG parental 0.
COc1ccc(NC(=O)COC(=O)Cn2cnc3ccccc32)cc1 was read as GalR3 antagonist -7, TAAR1 agonist 4, OX1R antag-1 -7, TAAR1 antagonist -12, OX1R antag-2 1 and CHO parental Ca -4.
For COCCn1c(=N)c(C(=O)NCCc2ccccc2)cc2c(=O)n3cccc(C)c3nc21 the results were GalR3 antagonist 1, TAAR1 agonist 3, OX1R antag-1 -15, TAAR1 antagonist -1, OX1R antag-2 43 and CHO parental Ca -24.
For CC[n+]1c(/C=C2\Sc3ccccc3N2C)ccc2cccc(C)c21 the results were GalR3 antagonist 9, TAAR1 agonist 29 and TAAR1 antagonist 40.
CC(C)Oc1ncnc2c1[nH]c1ccccc12 was read as GalR3 antagonist 19*, TAAR1 agonist 5, OX1R antag-1 11, TAAR1 antagonist -3, OX1R antag-2 8, CHO parental Ca 5, GalR3 conf 6 and HEK-CNG parental 0.
For O=C(O)/C=C/c1ccc2noc(-c3ccccc3)c2c1 the results were GalR3 antagonist 7, TAAR1 agonist 1, OX1R antag-1 -2, TAAR1 antagonist -26, OX1R antag-2 1 and CHO parental Ca 0.
`CCN(c1ccccc1)S(=O)(=O)c1ccc(C(=O)Oc2ccc(C(C)=O)cc2)cc1` gave GalR3 antagonist 14*, TAAR1 agonist 1, OX1R antag-1 -3, TAAR1 antagonist 28, OX1R antag-2 5, CHO parental Ca -7, GalR3 conf -2 and HEK-CNG parental 0.
`O=C(CSc1nc2ccc(NC(=O)c3ccccc3C(=O)O)cc2s1)Nc1c(Cl)cccc1Cl` gave GalR3 antagonist -8, TAAR1 agonist -1, OX1R antag-1 -7, TAAR1 antagonist -22, OX1R antag-2 30 and CHO parental Ca -3.
CC(C)CCOc1ccc(C2=NNC(=O)CC2)cc1 was read as GalR3 antagonist 26*, TAAR1 agonist 16, OX1R antag-1 5, TAAR1 antagonist 7, OX1R antag-2 3, CHO parental Ca -5, GalR3 conf 15* and HEK-CNG parental 1.
